Active and inactive are the calls of the source. The calls are words filed in the database; no cut-off is given here.

The target in experiment [1] is T1, Endothelin receptor type B (Homo sapiens, UniProt P24530).
T1 sequence (P24530 whole entry): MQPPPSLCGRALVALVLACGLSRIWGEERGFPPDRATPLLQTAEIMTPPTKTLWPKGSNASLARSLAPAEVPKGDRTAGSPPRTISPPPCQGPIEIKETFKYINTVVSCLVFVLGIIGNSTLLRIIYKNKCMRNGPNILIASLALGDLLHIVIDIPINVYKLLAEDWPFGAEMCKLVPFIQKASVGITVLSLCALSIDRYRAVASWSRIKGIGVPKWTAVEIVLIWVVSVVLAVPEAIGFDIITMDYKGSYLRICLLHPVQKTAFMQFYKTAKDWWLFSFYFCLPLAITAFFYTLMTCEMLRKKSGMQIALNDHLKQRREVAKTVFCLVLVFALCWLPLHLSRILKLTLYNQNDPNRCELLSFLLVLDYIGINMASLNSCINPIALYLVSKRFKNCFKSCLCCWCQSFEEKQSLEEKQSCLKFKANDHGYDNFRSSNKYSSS
The experiment in a line: Displacement of [125I]ET1 from human ETB receptor expressed in CHO cells. In kind it is cell-based. In a few lines:
(§1)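 Competitive binding against 125I-labeled ET-1 on CHO cells stably expressing human ETA or ETB receptor. Six concentrations, 1 µM to 10 pM, at least three measurements each. IC50 taken from the means.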

The target of experiment [2] is T2, Endothelin-1 receptor (Homo sapiens, UniProt P25101).
T2 sequence (P25101 whole entry): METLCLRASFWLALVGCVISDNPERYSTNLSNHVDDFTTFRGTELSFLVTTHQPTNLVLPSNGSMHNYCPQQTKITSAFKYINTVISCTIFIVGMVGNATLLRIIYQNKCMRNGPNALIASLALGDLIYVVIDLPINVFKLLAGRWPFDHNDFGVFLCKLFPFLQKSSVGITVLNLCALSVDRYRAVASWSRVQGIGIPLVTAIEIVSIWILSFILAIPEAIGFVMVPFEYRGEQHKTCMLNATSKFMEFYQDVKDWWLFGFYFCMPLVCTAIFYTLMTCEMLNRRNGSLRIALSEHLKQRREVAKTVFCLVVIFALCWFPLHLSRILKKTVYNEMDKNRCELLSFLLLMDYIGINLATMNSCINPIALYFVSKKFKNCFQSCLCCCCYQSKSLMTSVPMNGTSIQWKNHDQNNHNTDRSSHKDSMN
Description: Displacement of [125I]ET1 from human ETA receptor expressed in CHO cells. It is filed as cell-based. In a few lines:
as §1

The species named for experiment [3] is Homo sapiens. Description: Selectivity for human ETA receptor over human ETB receptor.
Experiment [4] has as its system PC-3. Description: Inhibition of tumor growth in PC3 cells xenografted mouse at 0.25 mg/kg administered once weekly for 31 days. In kind it is functional, organism-based. Also noted: dose 0.25 mg/kg. The note with it: Homo sapiens. The method, boiled down: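 PC-3 prostate cancer xenograft. Dosing at 0.25 mg/kg once weekly. Tumor volume tracked to day 31 against vehicle control. Significance by one-way ANOVA with Dunnett's multiple comparison test to vehicle.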

The test system of experiment [5] is PC-3. Description: Inhibition of tumor growth in human PC3 cells xenografted mouse at 2 mg/kg after 31 days. In kind it is functional. The note with it: PC-3, 744 h. The method, boiled down: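 PC-3 prostate cancer xenograft. Dosing at 2 mg/kg […]. Tumor volume growth inhibition read at day 31 against vehicle control. Significance by one-way ANOVA with Dunnett's test to vehicle.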
A general note: Xenograft models place foreign cells or tissue in a host animal.

Take `CC(=O)CC(=O)CCc1ccc(NC(=O)CCOCCOCCOCCOc2ccc(-c3ccccc3S(=O)(=O)Nc3ccno3)c(CN(C)C(=O)CC(C)(C)C)c2)cc1`: the IC50 in experiment [1] was over 10000 nM; in experiment [2], 44.9 nM.

`CC(=O)CC(=O)CCc1ccc(NC(=O)CCOCCOCCOCCOCCOc2ccc(CC(=O)N(C)Cc3cc(-c4ncco4)ccc3-c3ccccc3S(=O)(=O)Nc3ccno3)cc2)cc1`: the values for the concentration for half-maximal inhibition (IC50) in experiment [1] and in experiment [2] were 1910 nM and 4.6 nM, respectively. In addition, the Ratio IC50 in experiment [3] was 420.

As for `CC(=O)CC(=O)CCc1ccc(NC(=O)CCOCCOCCOCCOCC(=O)N(C)Cc2cc(-c3ncco3)ccc2-c2ccccc2S(=O)(=O)Nc2ccno2)cc1`, the IC50 in experiment [1] turned out to be 1110 nM; in experiment [2], 1.6 nM. For the same compound, the Ratio IC50 in experiment [3] stood at 1120. Further, the result in experiment [4] was inactive.

Turning to `CC(=O)CC(=O)CCc1ccc(NC(=O)CCOCCOCCOCCOCCOc2ccc(CCC(=O)N(C)Cc3cc(-c4ncco4)ccc3-c3ccccc3S(=O)(=O)Nc3ccno3)cc2)cc1`, the IC50 in experiment [1] amounted to 4920 nM; in experiment [2], 21.6 nM. In experiment [3], the Ratio IC50 stood at 228.

Regarding `CC(=O)CC(=O)CCc1ccc(NC(=O)CCOCCOCCOCCOCCOCCOCCOCCOCCOCCOCCOCCNC(=O)CCCC(=O)N(C)Cc2cc(-c3ncco3)ccc2-c2ccccc2S(=O)(=O)Nc2ccno2)cc1`, the figures for the IC50 in experiment [1] and in experiment [2] were 4510 nM and 7.7 nM, respectively. For the same compound, the Ratio IC50 in experiment [3] came to 564.

Regarding `CC(=O)CC(=O)CCc1ccc(NC(=O)CCOCCOCCOCCOCCOCCOCCOCCC(=O)N(C)Cc2cc(-c3ncco3)ccc2-c2ccccc2S(=O)(=O)Nc2ccno2)cc1`, the IC50 in experiment [1] amounted to 4690 nM; in experiment [2], 8 nM. The Ratio IC50 in experiment [3] amounted to 564.

As to `CN(Cc1cc(-c2ncco2)ccc1-c1ccccc1S(=O)(=O)Nc1ccno1)C(=O)CC(C)(C)C`, the IC50 in experiment [1] turned out to be 6000 nM; in experiment [2] it was 1 nM. In experiment [5], this compound yielded an inhibition in vivo at 2 mg/kg of 50%. Besides, the Ratio IC50 in experiment [3] came out at 8980.

In general, IC50 refers to the concentration at which inhibition is half-maximal. A lower IC50 goes with greater potency. For orientation: inhibition in vivo means the percentage by which the read-out fell short of the control.

The values are drawn from ChEMBL document CHEMBL1138388, “Chemically programmed antibodies: endothelin receptor targeting CovX-Bodies” (Bioorg Med Chem Lett, 2007).
